# From ChEMBL document CHEMBL4229571, “Development of 13H-benzo[f]chromeno[4,3-b][1,7]naphthyridines and their salts as potent cytotoxic agents and topoisomerase I/IIα inhibitors” (2018)
# “And” between values parts separate entries of the source, which are not always exact repeats. Equal entries are not always repeated.
# Experiments:
# NCI-H23 = test: Cytotoxicity against human NCI-H23 cells assessed as growth inhibition after 72 hrs by SRB assay; assay type: functional
# How it was run: (§1)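 SRB assay per NCI protocol: 2 × 10^3 cells/well seeded, compounds in DMSO/media added next day (day 0) in quadruplicate at 1 nM–10 μM final, DMSO <0.1%. After 72 h, TCA fixation overnight at 4°C, 0.4% SRB 1 h, dye dissolved in 10 mM Tris, A690 read; day 0 absorbance subtracted. GI50 = concentration giving 50% drop in net growth, mean of three experiments.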
# ACHN = test: Cytotoxicity against human ACHN cells assessed as growth inhibition after 72 hrs by SRB assay; assay type: functional; how it was run: as §1
# NUGC-3 = test: Cytotoxicity against human NUGC3 cells assessed as growth inhibition after 72 hrs by SRB assay; assay type: functional; how it was run: as §1
# MDA-MB-231 = test: Cytotoxicity against human MDA-MB-231 cells assessed as growth inhibition after 72 hrs by SRB assay; assay type: functional; how it was run: as §1
# PC-3 = test: Cytotoxicity against human PC3 cells assessed as growth inhibition after 72 hrs by SRB assay; assay type: functional; how it was run: as §1
# HCT-15 = test: Cytotoxicity against human HCT15 cells assessed as growth inhibition after 72 hrs by SRB assay; assay type: functional; how it was run: as §1
# [1] = biological target: DNA topoisomerase 2-alpha (Homo sapiens) (UniProt P11388); test: Inhibition of recombinant human DNA topoisomerase 2-alpha at 20 uM using supercoiled pBR322 DNA as substrate after 30 mins by densitometric analysis relative to control
# How it was run: (§2)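 200 ng supercoiled pBR322 with 4 units human topo IIα, 30 min at 30 °C, in 10 mM Tris–HCl pH 7.9, 50 mM NaCl, 5 mM MgCl2, 1 mM EDTA, 1 mM ATP, 15 μg/mL BSA. Stopped with EDTA, run on 1% agarose/TAE at 60 V for 1 h, bands quantified by densitometry. Etoposide as positive control. Screening at 100 μM; above 30% inhibition, retested at 20 μM.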
# [2] = biological target: T1, DNA topoisomerase 1 (Homo sapiens) (UniProt P11387); test: Inhibition of recombinant human DNA topoisomerase 1 at 20 uM using supercoiled pBR322 DNA as substrate after 30 mins by densitometric analysis relative to control
# T1 sequence (whole entry): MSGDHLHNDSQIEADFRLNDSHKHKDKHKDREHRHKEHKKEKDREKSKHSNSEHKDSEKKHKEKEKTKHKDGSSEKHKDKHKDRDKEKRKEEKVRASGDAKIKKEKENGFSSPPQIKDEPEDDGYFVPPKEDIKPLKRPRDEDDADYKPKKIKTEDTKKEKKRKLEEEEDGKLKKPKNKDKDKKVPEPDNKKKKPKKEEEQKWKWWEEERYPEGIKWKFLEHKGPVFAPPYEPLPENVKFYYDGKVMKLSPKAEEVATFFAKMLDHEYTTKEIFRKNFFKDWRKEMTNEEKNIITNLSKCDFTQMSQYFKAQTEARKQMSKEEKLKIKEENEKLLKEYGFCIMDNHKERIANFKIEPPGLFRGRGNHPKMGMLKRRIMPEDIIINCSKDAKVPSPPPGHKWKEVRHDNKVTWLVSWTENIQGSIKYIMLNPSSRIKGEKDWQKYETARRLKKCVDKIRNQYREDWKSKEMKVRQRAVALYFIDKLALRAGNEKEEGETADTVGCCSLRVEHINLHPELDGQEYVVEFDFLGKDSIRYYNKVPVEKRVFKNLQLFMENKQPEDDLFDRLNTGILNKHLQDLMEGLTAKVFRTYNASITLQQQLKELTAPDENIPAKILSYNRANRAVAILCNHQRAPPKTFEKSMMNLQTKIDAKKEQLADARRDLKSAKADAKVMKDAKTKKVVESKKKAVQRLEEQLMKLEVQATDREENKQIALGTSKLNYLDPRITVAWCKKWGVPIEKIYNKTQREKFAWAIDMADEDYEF
# How it was run: (§3)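 Relaxation of 100 ng supercoiled pBR322 by 1 unit recombinant human topo I, 37 °C for 30 min, in 10 mM Tris-HCl pH 7.9, 150 mM NaCl, 0.1% BSA, 1 mM spermidine, 5% glycerol. Stopped with sarcosyl solution, run on 1% agarose/TAE at 15 V for 7 h, ethidium bromide stained, bands quantified by densitometry. Camptothecin as positive control. Compounds first screened at 100 μM; those over 30% inhibition retested at 20 μM.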
# [3] = biological target: DNA topoisomerase 2-alpha (Homo sapiens) (UniProt P11388); test: Potency index, ratio of test compound activity to etoposide activity for recombinant human DNA topoisomerase 2-alpha at 20 uM
# [4] = biological target: DNA topoisomerase 2-alpha (Homo sapiens) (UniProt P11388); test: Inhibition of recombinant human DNA topoisomerase 2-alpha at 100 uM using supercoiled pBR322 DNA as substrate after 30 mins by densitometric analysis relative to control; how it was run: as §2
# [5] = biological target: T1, DNA topoisomerase 1 (Homo sapiens); test: Inhibition of recombinant human DNA topoisomerase 1 at 100 uM using supercoiled pBR322 DNA as substrate after 30 mins by densitometric analysis relative to control; how it was run: as §3
# [6] = biological target: T1, DNA topoisomerase 1 (Homo sapiens); test: Potency index, ratio of test compound activity to camptothecin activity for recombinant human DNA topoisomerase 1 at 100 uM
# DNA topoisomerase 2-alpha (Homo sapiens), sequence (P11388 whole entry): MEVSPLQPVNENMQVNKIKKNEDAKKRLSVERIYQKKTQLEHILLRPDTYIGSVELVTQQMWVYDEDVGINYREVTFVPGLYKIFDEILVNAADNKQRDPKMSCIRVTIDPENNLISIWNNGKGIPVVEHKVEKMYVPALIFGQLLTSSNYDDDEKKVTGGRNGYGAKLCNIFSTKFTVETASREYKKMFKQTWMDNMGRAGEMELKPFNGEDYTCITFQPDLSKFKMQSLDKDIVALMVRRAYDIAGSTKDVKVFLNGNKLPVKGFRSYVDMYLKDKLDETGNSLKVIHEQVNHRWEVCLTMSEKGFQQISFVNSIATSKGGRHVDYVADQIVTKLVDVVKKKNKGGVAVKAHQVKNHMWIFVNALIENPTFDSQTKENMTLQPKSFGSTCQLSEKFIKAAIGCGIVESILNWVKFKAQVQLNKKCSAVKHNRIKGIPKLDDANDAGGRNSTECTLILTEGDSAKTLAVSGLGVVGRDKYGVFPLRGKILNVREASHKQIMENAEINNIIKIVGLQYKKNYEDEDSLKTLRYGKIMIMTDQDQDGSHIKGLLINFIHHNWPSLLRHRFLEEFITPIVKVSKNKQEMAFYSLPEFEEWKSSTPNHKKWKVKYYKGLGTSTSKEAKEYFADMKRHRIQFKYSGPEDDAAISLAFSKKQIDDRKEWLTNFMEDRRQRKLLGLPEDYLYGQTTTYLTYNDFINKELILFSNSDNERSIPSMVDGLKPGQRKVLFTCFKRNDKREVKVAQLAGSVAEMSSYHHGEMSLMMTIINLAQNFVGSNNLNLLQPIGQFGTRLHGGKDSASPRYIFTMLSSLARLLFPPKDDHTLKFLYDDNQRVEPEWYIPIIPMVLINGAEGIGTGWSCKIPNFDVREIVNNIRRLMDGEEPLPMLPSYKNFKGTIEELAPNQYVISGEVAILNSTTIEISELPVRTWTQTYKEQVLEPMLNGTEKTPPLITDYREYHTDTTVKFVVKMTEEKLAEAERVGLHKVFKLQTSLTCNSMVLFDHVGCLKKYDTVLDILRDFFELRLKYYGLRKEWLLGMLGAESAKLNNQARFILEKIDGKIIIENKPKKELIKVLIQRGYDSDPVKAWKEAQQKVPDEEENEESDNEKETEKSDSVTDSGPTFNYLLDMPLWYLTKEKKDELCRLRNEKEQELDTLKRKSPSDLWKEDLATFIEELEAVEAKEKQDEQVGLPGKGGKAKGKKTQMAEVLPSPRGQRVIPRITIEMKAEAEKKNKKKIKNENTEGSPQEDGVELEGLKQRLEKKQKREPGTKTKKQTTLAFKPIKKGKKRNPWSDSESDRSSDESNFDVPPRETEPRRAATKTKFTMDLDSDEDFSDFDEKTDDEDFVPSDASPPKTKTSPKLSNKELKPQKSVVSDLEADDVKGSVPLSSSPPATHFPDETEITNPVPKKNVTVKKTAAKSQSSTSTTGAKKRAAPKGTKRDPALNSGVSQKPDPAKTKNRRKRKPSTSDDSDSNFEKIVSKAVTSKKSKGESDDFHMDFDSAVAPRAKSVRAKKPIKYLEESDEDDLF
SMILES,"GI50 (NCI-H23; Homo sapiens, NCI-H23, 72 h) [nM]","GI50 (ACHN; Homo sapiens, ACHN, 72 h) [nM]","GI50 (NUGC-3; Homo sapiens, NUGC-3, 72 h) [nM]","GI50 (MDA-MB-231; Homo sapiens, MDA-MB-231, 72 h) [nM]","GI50 (PC-3; Homo sapiens, PC-3, 72 h) [nM]","GI50 (HCT-15; Homo sapiens, HCT-15, 72 h) [nM]",also measured
CC(C)(C)c1cc2c(c(C(C)(C)C)c1)OCc1cc3c(cnc4ccccc43)nc1-2,> 10000,> 10000,> 10000,> 10000,> 10000,> 10000,
c1ccc2c3c(ccc2c1)OCc1cc2c(cnc4ccccc42)nc1-3,> 10000,> 10000,> 10000,> 10000,> 10000,> 10000,
Cc1ccc(-c2c3c(nc4cnc5ccccc5c24)-c2ccccc2OC3)cc1 [listing 1 of 3 here],,,,,,,inhibition [1]: 38.3%; inhibition [2]: 11.1%; Ratio [3]: 1.25
Cc1ccc(-c2c3c(nc4cnc5ccccc5c24)-c2cc(Cl)ccc2OC3)cc1,> 10000,> 10000,> 10000,> 10000,> 10000,> 10000,
Cc1c2c(nc3cnc4ccccc4c13)-c1cc(Cl)ccc1OC2,> 10000,> 10000,> 10000,> 10000,> 10000,> 10000,
Cc1c2c(nc3cnc4ccccc4c13)-c1cc(C(C)(C)C)cc(C(C)(C)C)c1OC2,> 10000,> 10000,> 10000,> 10000,> 10000,> 10000,
Fc1ccc2c(c1)-c1nc3cnc4ccccc4c3cc1CO2 [listing 1 of 3 here],,,,,,,GI50 (NCI-H23): 1030 nM; GI50 (ACHN): 1000 nM; GI50 (NUGC-3): 1370 nM; GI50 (MDA-MB-231): 1230 nM; GI50 (PC-3): 1270 nM; GI50 (HCT-15): 1560 nM
Cc1ccc2c(c1)-c1nc3cnc4ccccc4c3c(C)c1CO2,> 10000,> 10000,> 10000,> 10000,> 10000,> 10000,
Cc1c2c(nc3cnc4ccccc4c13)-c1c(ccc3ccccc13)OC2,> 10000,> 10000,> 10000,> 10000,> 10000,> 10000,
Cc1ccc2c(c1)-c1nc3cnc4ccccc4c3cc1CO2,> 10000,> 10000,> 10000,> 10000,> 10000,> 10000,
Cc1c2c(nc3cnc4ccccc4c13)-c1cc(Br)ccc1OC2,> 10000,> 10000,> 10000,> 10000,> 10000,> 10000,
COc1cccc2c1C(=O)c1c(O)c3c(c(O)c1C2=O)C[C@@](O)(C(=O)CO)C[C@@H]3O[C@H]1C[C@H](N)[C@H](O)[C@H](C)O1 [DOXORUBICIN],90,80,86,68,76,77,
COc1ccc(Br)c2c1OCc1c-2nc2cnc3ccccc3c2c1C,> 10000,> 10000,> 10000,> 10000,> 10000,> 10000,
Fc1ccc2c(c1)-c1nc3cnc4ccccc4c3cc1CO2 [listing 2 of 3 here],1870,,1850,2200,,2200,GI50 (ACHN): 3200 nM; GI50 (PC-3): 2790 nM
c1ccc2c(c1)OCc1cc3c(cnc4ccccc43)nc1-2,> 10000,> 10000,> 10000,> 10000,> 10000,> 10000,
Clc1ccc2c(c1)-c1nc3cnc4ccccc4c3cc1CO2 [listing 1 of 3 here],1180,,2210,,1500,1570,GI50 (ACHN): 2560 nM; GI50 (MDA-MB-231): 2720 nM
Cc1ccc(-c2c3c(nc4cnc5ccccc5c24)-c2ccccc2OC3)cc1 [listing 2 of 3 here],,,,,,,GI50 (NCI-H23): 2060 nM; GI50 (ACHN): 2280 nM; GI50 (NUGC-3): 2700 nM; GI50 (MDA-MB-231): 1790 nM; GI50 (PC-3): 1530 nM; GI50 (HCT-15): 2720 nM
COc1cccc2c1OCc1c-2nc2cnc3ccccc3c2c1C [listing 1 of 3 here],,,,,,,GI50 (NCI-H23): 2390 nM; GI50 (ACHN): 2010 nM; GI50 (NUGC-3): 1560 nM; GI50 (MDA-MB-231): 1670 nM; GI50 (PC-3): 2060 nM; GI50 (HCT-15): 1290 nM
Brc1ccc2c(c1)-c1nc3cnc4ccccc4c3cc1CO2,> 10000,> 10000,> 10000,> 10000,> 10000,> 10000,
Cc1ccc(-c2c3c(nc4cnc5ccccc5c24)-c2ccccc2OC3)cc1 [listing 3 of 3 here],,2400,3850,,,4230,GI50 (NCI-H23): > 10000 nM; GI50 (MDA-MB-231): 5620 nM; GI50 (PC-3): 5020 nM
Clc1ccc2c(c1)-c1nc3cnc4ccccc4c3cc1CO2 [listing 2 of 3 here],,,,,,,inhibition [4]: 0%; inhibition [5]: 1.7% and 12.3%
Fc1ccc2c(c1)-c1nc3cnc4ccccc4c3cc1CO2 [listing 3 of 3 here],,,,,,,inhibition [4]: 14.5% and 12.2%; inhibition [2]: 4.2%; Ratio [6]: 1.32
Clc1ccc2c(c1)-c1nc3cnc4ccccc4c3cc1CO2 [listing 3 of 3 here],,,,,,,GI50 (NCI-H23): 900 nM; GI50 (ACHN): 1080 nM; GI50 (NUGC-3): 1160 nM; GI50 (MDA-MB-231): 1050 nM; GI50 (PC-3): 1670 nM; GI50 (HCT-15): 1090 nM
Cc1c2c(nc3cnc4ccccc4c13)-c1cc(Cl)cc(Cl)c1OC2,> 10000,> 10000,> 10000,> 10000,> 10000,> 10000,
Cc1c2c(nc3cnc4ccccc4c13)-c1cc(F)ccc1OC2,> 10000,> 10000,> 10000,> 10000,> 10000,> 10000,
COc1cccc2c1OCc1c-2nc2cnc3ccccc3c2c1C [listing 2 of 3 here],,,,,,,inhibition [4]: 0% and 23.5%; inhibition [5]: 14.4% and 10.2%
COc1cccc2c1OCc1c-2nc2cnc3ccccc3c2c1C [listing 3 of 3 here],1560,2190,2620,1520,1610,1790,
